Laboratory results published in ChEMBL document CHEMBL1134405 (J Med Chem, 2001).
Activity calls are given as the source filed them. The rule behind the calls is not given here. Peptide text beside a SMILES is read from it.

What was measured:
[1] = target: Glucagon receptor (Rattus norvegicus, UniProt P30082); assay: IC50 value was expressed as inhibition of [125]glucagon specific binding.
Procedure, shortened: (§1)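 Incubation 10 min at 30 °C, then ice cooling and filtration on 0.45 μm cellulose acetate, gamma counting. Nonspecific binding taken with 1024 nM unlabeled peptide and subtracted. Read as % inhibition of specific binding. Triplicates, repeated twice.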

[2] = target: T1, Adenylate cyclase (Rattus norvegicus) (UniProt D4A3N4+P26770+Q04400+P26769+Q03343+P40146+Q8CFM9+P21932); assay: Relative potency was evaluated by measuring potency for conversion of [alpha-32P]ATP to cyclic 3',5'-AMP relative to glucagon; format: protein assay
[3] = target: Glucagon receptor (Rattus norvegicus) (UniProt P30082); assay: Relative binding by measuring competition for glucagon receptor between [125]glucagon and the compound.; procedure, shortened: as §1
Glucagon receptor (Rattus norvegicus), sequence (P30082 whole entry): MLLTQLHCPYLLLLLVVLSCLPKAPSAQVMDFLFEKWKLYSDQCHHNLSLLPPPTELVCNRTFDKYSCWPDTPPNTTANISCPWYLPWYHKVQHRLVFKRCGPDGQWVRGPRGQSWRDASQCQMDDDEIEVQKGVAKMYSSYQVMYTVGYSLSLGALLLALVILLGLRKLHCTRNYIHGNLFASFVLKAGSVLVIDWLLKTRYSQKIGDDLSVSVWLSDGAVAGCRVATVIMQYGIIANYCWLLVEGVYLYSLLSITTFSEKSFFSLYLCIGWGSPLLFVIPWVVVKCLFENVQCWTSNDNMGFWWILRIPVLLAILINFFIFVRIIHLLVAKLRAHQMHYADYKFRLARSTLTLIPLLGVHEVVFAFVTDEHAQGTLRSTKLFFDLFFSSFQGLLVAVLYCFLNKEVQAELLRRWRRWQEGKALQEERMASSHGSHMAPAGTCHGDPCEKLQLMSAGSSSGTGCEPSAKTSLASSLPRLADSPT

[4] = A dose-response plot was obtained by determining the response when the concentration of glucagon was varied while the concentration was kept same.
[5] = target: T1, Adenylate cyclase (Rattus norvegicus); assay: Maximum stimulation of adenylate cyclase.; format: protein assay
[6] = target: T1, Adenylate cyclase (Rattus norvegicus); assay: Adenylate cyclase stimulation; Inactive up to 100 uM.; format: protein assay
[7] = target: Glucagon receptor (Rattus norvegicus) (UniProt P30082); assay: Compound was evaluated for its ability to displace radiolabeled glucagon (inactive up to 100 uM); procedure, shortened: as §1

Glucagon receptor, sequence (P30082 whole entry): as above

Compound	IC50 [1] [nM]	Relative binding [3] [%]	pA2 [4]	Max stimulation [5] [%]	IA [6]	other results
CSCC[C@H](NC(=O)[C@H](CC(C)C)NC(=O)[C@H](Cc1c[nH]c2ccccc12)NC(=O)[C@H](CCC(N)=O)NC(=O)[C@@H](NC(=O)[C@H](Cc1ccccc1)NC(=O)[C@H](CC(=O)O)NC(=O)[C@H](CCC(N)=O)NC(=O)[C@H](C)NC(=O)[C@H](CCCNC(=N)N)NC(=O)[C@H](CCCNC(=N)N)NC(=O)[C@H](CO)NC(=O)[C@H](CC(=O)O)NC(=O)[C@H](CC(C)C)NC(=O)[C@H](Cc1ccc2ccccc2c1)NC(=O)[C@H](CCCCN)NC(=O)[C@H](CO)NC(=O)[C@H](Cc1ccc2ccccc2c1)NC(C)=O)C(C)C)C(=O)N[C@@H](CC(N)=O)C(=O)N[C@H](C(N)=O)[C@@H](C)O (HELM PEPTIDE1{[ac].[O=C([C@H](Cc1ccc2ccccc2c1)N[*:1])[*:2]].S.K.[O=C([C@H](Cc1ccc2ccccc2c1)N[*:1])[*:2]].L.D.S.R.R.A.Q.D.F.V.Q.W.L.M.N.T.[am]}$$$$V2.0)	800					
CSCC[C@H](NC(=O)[C@H](CC(C)C)NC(=O)[C@H](Cc1c[nH]c2ccccc12)NC(=O)[C@H](CCC(N)=O)NC(=O)[C@@H](NC(=O)[C@H](Cc1ccccc1)NC(=O)[C@H](CC(=O)O)NC(=O)[C@H](CCC(N)=O)NC(=O)[C@H](C)NC(=O)[C@H](CCCNC(=N)N)NC(=O)[C@H](CCCNC(=N)N)NC(=O)[C@H](CO)NC(=O)[C@H](CC(=O)O)NC(=O)[C@H](CC(C)C)NC(=O)[C@H](Cc1ccc(O)cc1)NC(=O)[C@H](CCCCN)NC(=O)[C@H](CO)NC(=O)[C@H](Cc1ccc(O)cc1)NC(=O)CCCCCc1ccccc1)C(C)C)C(=O)N[C@@H](CC(N)=O)C(=O)N[C@H](C(N)=O)[C@@H](C)O (HELM PEPTIDE1{[O=C(CCCCCc1ccccc1)[*:2]].Y.S.K.Y.L.D.S.R.R.A.Q.D.F.V.Q.W.L.M.N.T.[am]}$$$$V2.0)	131					
CC(C)C[C@H](NC(=O)[C@H](Cc1ccc(O)cc1)NC(=O)[C@H](CCCCN)NC(=O)[C@H](CO)NC(=O)[C@H](Cc1ccc(O)cc1)NC(=O)[C@H](CC(=O)O)NC(=O)[C@H](CO)NC(=O)[C@@H](NC(=O)[C@H](Cc1ccccc1)NC(=O)[C@@H](NC(=O)CNC(=O)[C@H](CCC(N)=O)NC(=O)[C@H](CO)NC(=O)[C@@H](N)Cc1c[nH]cn1)[C@@H](C)O)[C@@H](C)O)C(=O)N[C@@H](CC(=O)O)C(=O)O		< 0.0001				Relative potency [2]: < 0.0001%
CC(C)C[C@H](NC(=O)[C@H](Cc1ccc(O)cc1)NC(=O)[C@H](CCCCN)NC(=O)[C@H](CO)NC(=O)[C@H](Cc1ccc(O)cc1)NC(=O)[C@H](CC(=O)O)NC(=O)[C@H](CO)NC(=O)[C@@H](NC(=O)[C@H](Cc1ccccc1)NC(=O)[C@@H](NC(=O)CNC(=O)[C@H](CCC(N)=O)NC(=O)[C@H](CO)NC(=O)[C@@H](N)Cc1c[nH]cn1)[C@@H](C)O)[C@@H](C)O)C(=O)N[C@@H](CC(=O)O)C(=O)N[C@@H](CO)C(=O)N[C@@H](CCCN=C(N)N)C(=O)N[C@@H](CCCN=C(N)N)C(=O)N[C@@H](C)C(=O)N[C@@H](CCC(N)=O)C(=O)N[C@@H](CC(=O)O)C(=O)N[C@@H](Cc1ccccc1)C(=O)N[C@H](C(=O)N[C@@H](CCC(N)=O)C(=O)O)C(C)C		0.0002				Relative potency [2]: 0.0002%
Ac-FTSDYSKYLDSRRAQDFVQWLMNT-NH2	31		6.57			
H-YSKYLDSRRAQ-NH2		0		0	Inactive up to 100 uM	IA [7]: Inactive up to 100 uM
CSCC[C@H](NC(=O)[C@H](CC(C)C)NC(=O)[C@H](Cc1c[nH]c2ccccc12)NC(=O)[C@H](CCC(N)=O)NC(=O)[C@@H](NC(=O)[C@H](Cc1ccccc1)NC(=O)[C@H](CC(=O)O)NC(=O)[C@H](CCC(N)=O)NC(=O)[C@H](C)NC(=O)[C@H](CCCNC(=N)N)NC(=O)[C@H](CCCNC(=N)N)NC(C)=O)C(C)C)C(=O)N[C@@H](CC(N)=O)C(=O)N[C@H](C(N)=O)[C@@H](C)O	2300					
H-DSRRAQDFVQWL-NH2		0		0	Inactive up to 100 uM	IA [7]: Inactive up to 100 uM
CSCC[C@H](NC(=O)[C@H](CC(C)C)NC(=O)[C@H](Cc1c[nH]c2ccccc12)NC(=O)[C@H](CCC(N)=O)NC(=O)[C@@H](NC(=O)[C@H](Cc1ccccc1)NC(=O)[C@H](CC(=O)O)NC(=O)[C@H](CCC(N)=O)NC(=O)[C@H](C)NC(=O)[C@H](CCCNC(=N)N)NC(=O)[C@H](CCCNC(=N)N)NC(=O)[C@H](CO)NC(=O)[C@H](CC(=O)O)NC(=O)[C@H](CC(C)C)NC(=O)[C@H](Cc1ccc(O)cc1)NC(=O)[C@H](CCCCN)NC(=O)[C@H](CO)NC(=O)[C@H](Cc1ccc(O)cc1)NC(=O)CCCc1ccccc1)C(C)C)C(=O)N[C@@H](CC(N)=O)C(=O)N[C@H](C(N)=O)[C@@H](C)O (HELM PEPTIDE1{[O=C(CCCc1ccccc1)[*:2]].Y.S.K.Y.L.D.S.R.R.A.Q.D.F.V.Q.W.L.M.N.T.[am]}$$$$V2.0)	21.2					
CC(=O)N[C@@H](Cc1ccccc1)C(=O)N[C@H](C(=O)N[C@@H](CO)C(=O)N[C@H]1CSSC[C@@H](C(=O)N[C@@H](CC(=O)O)C(N)=O)NC(=O)[C@H](Cc2ccc(O)cc2)NC(=O)[C@H](CCCCN)NC(=O)[C@H](CO)NC(=O)[C@H](Cc2ccc(O)cc2)NC1=O)[C@@H](C)O (HELM PEPTIDE1{[ac].F.T.S.C.Y.S.K.Y.C.D.[am]}$PEPTIDE1,PEPTIDE1,5:R3-10:R3$$$V2.0)		43		0	Inactive up to 100 uM	
CSCC[C@H](NC(=O)[C@H](CC(C)C)NC(=O)[C@H](Cc1c[nH]c2ccccc12)NC(=O)[C@H](CCC(N)=O)NC(=O)[C@@H](NC(=O)[C@H](Cc1ccccc1)NC(=O)[C@H](CC(=O)O)NC(=O)[C@H](CCC(N)=O)NC(=O)[C@H](C)NC(=O)[C@H](CCCN=C(N)N)NC(=O)[C@H](CCCN=C(N)N)NC(=O)[C@H](CO)NC(=O)[C@H](CC(=O)O)NC(=O)[C@H](CC(C)C)NC(=O)[C@H](Cc1ccc(O)cc1)NC(=O)[C@H](CCCCN)NC(=O)[C@H](CO)NC(=O)[C@H](Cc1ccc(O)cc1)NC(=O)Cc1ccccc1)C(C)C)C(=O)N[C@@H](CC(N)=O)C(=O)N[C@H](C(N)=O)[C@@H](C)O (HELM PEPTIDE1{[O=C(Cc1ccccc1)[*:2]].Y.S.K.Y.L.D.S.R.R.A.Q.D.F.V.Q.W.L.M.N.T.[am]}$$$$V2.0)	249		7.37			
Ac-FTSDYSKYL-NH2		0		0	Inactive up to 100 uM	IA [7]: Inactive up to 100 uM
Ac-YSKYLDSRRAQDFVQWLMNT-NH2 [listing 1 of 2 here]			7.44			
CC(=O)N[C@@H](Cc1ccccc1)C(=O)N[C@H](C(=O)N[C@@H](CO)C(=O)N[C@@H](CS)C(=O)N[C@@H](Cc1ccc(O)cc1)C(=O)N[C@@H](CO)C(=O)N[C@@H](CCCCN)C(=O)N[C@@H](Cc1ccc(O)cc1)C(=O)N[C@@H](CS)C(=O)N[C@@H](CC(=O)O)C(N)=O)[C@@H](C)O (Ac-FTSCYSKYCD-NH2)		32		0	Inactive up to 100 uM	
CSCC[C@H](NC(=O)[C@H](CC(C)C)NC(=O)[C@H](Cc1c[nH]c2ccccc12)NC(=O)[C@H](CCC(N)=O)NC(=O)[C@@H](NC(=O)[C@H](Cc1ccccc1)NC(=O)[C@H](CC(=O)O)NC(=O)[C@H](CCC(N)=O)NC(=O)[C@H](C)NC(=O)[C@H](CCCN=C(N)N)NC(=O)[C@H](CCCN=C(N)N)NC(=O)[C@H](CO)NC(=O)[C@H](CC(=O)O)NC(=O)[C@H](CC(C)C)NC(=O)[C@H](Cc1ccc(O)cc1)NC(=O)[C@H](CCCCN)NC(=O)[C@H](CO)NC(=O)[C@H](Cc1ccc(O)cc1)NC(=O)CCCc1ccccc1)C(C)C)C(=O)N[C@@H](CC(N)=O)C(=O)N[C@H](C(N)=O)[C@@H](C)O (HELM PEPTIDE1{[O=C(CCCc1ccccc1)[*:2]].Y.S.K.Y.L.D.S.R.R.A.Q.D.F.V.Q.W.L.M.N.T.[am]}$$$$V2.0)			7.38			
CSCC[C@H](NC(=O)[C@H](CC(C)C)NC(=O)[C@H](Cc1c[nH]c2ccccc12)NC(=O)[C@H](CCC(N)=O)NC(=O)[C@@H](NC(=O)[C@H](Cc1ccccc1)NC(=O)[C@H](CC(=O)O)NC(=O)[C@H](CCC(N)=O)NC(=O)[C@H](C)NC(=O)[C@H](CCCN=C(N)N)NC(=O)[C@H](CCCN=C(N)N)NC(=O)[C@H](CO)NC(=O)[C@H](CC(=O)O)NC(=O)[C@H](CC(C)C)NC(=O)[C@H](Cc1ccc(O)cc1)NC(=O)[C@H](CCCCN)NC(=O)[C@H](CO)NC(=O)[C@H](Cc1ccc(O)cc1)NC(=O)CCCCCc1ccccc1)C(C)C)C(=O)N[C@@H](CC(N)=O)C(=O)N[C@H](C(N)=O)[C@@H](C)O (HELM PEPTIDE1{[O=C(CCCCCc1ccccc1)[*:2]].Y.S.K.Y.L.D.S.R.R.A.Q.D.F.V.Q.W.L.M.N.T.[am]}$$$$V2.0)			7.37			
CSCC[C@H](NC(=O)[C@H](CC(C)C)NC(=O)[C@H](Cc1c[nH]c2ccccc12)NC(=O)[C@H](CCC(N)=O)NC(=O)[C@@H](NC(=O)[C@H](Cc1ccccc1)NC(=O)[C@H](CC(=O)O)NC(=O)[C@H](CCC(N)=O)NC(=O)[C@H](C)NC(=O)[C@H](CCCN=C(N)N)NC(=O)[C@H](CCCN=C(N)N)NC(=O)[C@H](CO)NC(=O)[C@H](CC(=O)O)NC(=O)[C@H](CC(C)C)NC(=O)[C@H](Cc1ccc2ccccc2c1)NC(=O)[C@H](CCCCN)NC(=O)[C@H](CO)NC(=O)[C@H](Cc1ccc2ccccc2c1)NC(C)=O)C(C)C)C(=O)N[C@@H](CC(N)=O)C(=O)N[C@H](C(N)=O)[C@@H](C)O (HELM PEPTIDE1{[ac].[O=C([C@H](Cc1ccc2ccccc2c1)N[*:1])[*:2]].S.K.[O=C([C@H](Cc1ccc2ccccc2c1)N[*:1])[*:2]].L.D.S.R.R.A.Q.D.F.V.Q.W.L.M.N.T.[am]}$$$$V2.0)		0.19	6.87	0	Inactive up to 100 uM	
Ac-YSKYLDSRRAQDFVQWLMNT-NH2 [listing 2 of 2 here]	60					
